Bioassay records deposited in PubChem BioAssay by several laboratories.
Sampled rows, rich in hits. Any-hit rate of the full collection: about 1.8%.
ARNT TACC3 PPI – ARNT/TACC3 interaction disruption; inhibition, % at 9.99 µM; AlphaScreen His-ARNT PAS-B/GST-TACC3 binding, luminescence; TACC3 fragment carries E629A point mutation; 390,000 tested, 0.66% active; AID 623870; Q9Y6A5;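 active = mean inhibition of replicates at least 50% and at least half of replicates each reaching 50%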
CAL PDZ FP-1 – blocks peptide binding to human CAL PDZ domain; Q9HD26; purified CAL PDZ, TMR-peptide fluorescence polarization, 1 h; inhibition, % at 20 µM; 330,000 tested, 0.02% active; AID 504414;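 active = highest replicate inhibition of at least 40%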
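Material: tagged CAL PDZ protein CerCALP, purified; buffer or medium: sodium phosphate/NaCl buffer pH 7.4 with TCEP, IgG, Thesit; also added: fluorescent TMR peptide probe; schedule: 1 h incubation at room temperature before polarization reading; technique: fluorescence polarization from S- and P-plane intensities, G-factor corrected; control set: unlabelled peptide and DMSO controls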
GRK2 inh – inhibitors of human GRK2 displacing RNA aptamer; bead flow cytometry, FAM-aptamer displacement from GRK2; 330,000 tested, 0.59% active; AID 488847; inhibition of aptamer binding, % at 10 µM;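 active = inhibition of aptamer binding above 40%, roughly 3 SD of noise, on plates passing a quality check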;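 also: median bead fluorescence of bound FAM aptamer so fluorescent compounds give negative values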
Target sequence (P25098 whole entry, looked up): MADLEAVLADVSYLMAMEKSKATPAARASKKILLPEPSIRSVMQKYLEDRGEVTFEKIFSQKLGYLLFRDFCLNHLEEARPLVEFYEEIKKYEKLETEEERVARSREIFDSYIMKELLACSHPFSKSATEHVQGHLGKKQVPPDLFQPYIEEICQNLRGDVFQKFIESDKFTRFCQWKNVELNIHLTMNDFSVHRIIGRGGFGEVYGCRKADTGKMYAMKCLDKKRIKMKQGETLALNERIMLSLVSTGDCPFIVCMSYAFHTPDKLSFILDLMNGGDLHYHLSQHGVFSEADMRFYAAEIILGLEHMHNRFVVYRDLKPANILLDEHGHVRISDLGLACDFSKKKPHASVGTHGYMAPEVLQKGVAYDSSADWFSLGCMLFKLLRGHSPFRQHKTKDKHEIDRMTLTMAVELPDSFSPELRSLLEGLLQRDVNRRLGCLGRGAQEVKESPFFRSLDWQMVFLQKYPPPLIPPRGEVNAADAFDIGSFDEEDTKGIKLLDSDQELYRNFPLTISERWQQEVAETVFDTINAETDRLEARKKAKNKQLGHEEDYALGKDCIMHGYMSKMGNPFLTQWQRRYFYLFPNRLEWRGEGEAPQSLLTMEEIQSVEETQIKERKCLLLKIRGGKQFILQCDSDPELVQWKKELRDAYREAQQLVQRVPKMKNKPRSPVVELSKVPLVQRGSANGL
CAL PDZ FP-2 – blocks peptide binding to the human CAL PDZ domain; purified CAL PDZ, TMR-peptide fluorescence polarization, 1 h; 300,000 tested, 0.92% active; inhibition, % at 24.9 µM; Q9HD26;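 active = mean inhibition of at least 30% with at least half of replicates also reaching 30%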
Tn7 DDE FP – inhibitors of Tn7 peptide binding to human fibrin DD(E); FP displacement of FITC-Tn7 peptide from fibrin DD(E); 0% = median of compound wells per plate; inhibition, % at 8.3 µM; 370,000 tested, 0.13% active; AID 720508;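 active = inhibition above the mean of compounds falling within the control limits plus 3 SD of them, cut at about 14% in these data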
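Measure: % inhibition scaled between sample-field median and high-control FP; Test system: human fibrin DD(E); Quantity: 2 µM final DD(E) protein; Doses: one dose, 8.3 µM nominal; Schedule: compound with protein 10 min, then 3 h after probe, room temperature; Detection: fluorescence polarization; Medium: Tris buffer with calcium and detergent, pH 7.8.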
DDE Tn6 FP inh – inhibitors of Tn6 peptide binding to human fibrin DD(E). Fibrin DD(E) TRITC-Tn6 fluorescence polarization displacement. inhibition, % at 8.3 µM. 370,000 tested, 0.21% active. AID 720509;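 active = inhibition above a per-campaign cutoff: mean of compounds within control limits plus 3 SD, cut at about 15% in these data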
GRK2 inh confirm – confirmation of human GRK2 inhibitors displacing RNA aptamer | shares compounds with GRK2 inh | bead-bound GRK2, FAM-aptamer displacement, flow cytometry | aptamer displacement, % at 10 µM | 2,000 tested, 4% active;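 active = aptamer displacement above 40%, near three times the noise of non-fluorescent compounds, on plates passing quality checks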;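 also: negative values mostly reflect intrinsic compound fluorescence rather than true enhancement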
Aptamer quench 1 – counter-screen for GRK2 aptamer inhibitors: fluorescent aptamer quenchers; Fluorescent RNA aptamer beads, quenching, flow cytometry; hits give high values; shares compounds with GRK2 inh; AID 504521; 110 tested, under 10 active; fluorescence change (kMESF span), kMESF (concentration not given with the values);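 active = compounds whose bead fluorescence drops by more than 37 kMESF across the dose range, marking them as dye quenchers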
Aptamer quench SP – quenches fluorescent RNA aptamer, GRK2 hit artifact; shares compounds with GRK2 inh; Carboxyfluorescein RNA aptamer on beads, flow cytometry quenching; hits give low values; fluorescence response (% of DMSO), % at 10 µM; 2,000 tested, under 10 active; AID 504580;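 active = compounds that quench the bead-bound fluorescent RNA probe, cutting fluorescence to under half of the solvent control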;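 also: counterscreen run without GRK2 so only probe quenching by compound is measured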
GRK2 confirm 2 – confirmation of human GRK2 inhibitors binding RNA aptamer site | shares compounds with GRK2 inh | bead-bound GRK2, FAM-aptamer displacement, flow cytometry | inhibition of aptamer binding, % at 10 µM | 360 tested, under 10 active;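 active = inhibition of aptamer binding above 40%, about triple the noise seen with nonglowing compounds, on plates passing quality control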;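 also: negative values mostly come from compounds that fluoresce themselves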
FAM quench CP2 – aptamer fluorescence quenching in GRK2 counter-screen; shares compounds with GRK2 inh; fluorescence response vs DMSO, % at 10 µM; 360 tested, under 10 active; carboxyfluorescein RNA aptamer beads, flow cytometry quenching; hits give low values;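 active = response vs DMSO under 50%, meaning signal dropped by over half, treated as fluorescence quencher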;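 also: labelled aptamer on streptavidin beads without GRK2 as a quench counter-screen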
Large screens that a line does not name were inactive (follow-up assays come after a bar, where shown).

C(=N/n1c2ccccc2c2ccccc21)/c1ccco1	GRK2 inh 96 | GRK2 inh confirm inactive | Aptamer quench SP inactive
O=C(NNC(=S)Nc1ccccc1C(F)(F)F)c1ccc(Br)o1	GRK2 inh 42 | GRK2 inh confirm inactive | Aptamer quench SP inactive
CCN1/C(=C/c2ccc3cccc(C)c3[n+]2CC)Sc2ccccc21	GRK2 inh 91.0 (no result: CAL PDZ FP-2) | GRK2 inh confirm 68.8 | Aptamer quench 1 inactive | Aptamer quench SP inactive
Clc1cccc(CNCCCSc2ncccn2)c1	none (no result: CAL PDZ FP-2)
CO[C@@H]1CN(C)C(=O)c2cc(NC(C)=O)ccc2OC[C@@H](C)N(C(=O)CN2CCOCC2)C[C@H]1C	none (no result: CAL PDZ FP-1, GRK2 inh, CAL PDZ FP-2, Tn7 DDE FP, DDE Tn6 FP inh)
O=C(CC1CC1)N1CC[C@H]2[C@H](CO)Nc3ccc(-c4ccc(F)cc4)cc3[C@H]21	none (no result: CAL PDZ FP-1, GRK2 inh, CAL PDZ FP-2, Tn7 DDE FP, DDE Tn6 FP inh)
Cc1cccc(C)c1-n1nnnc1C1(C)CCC(=O)N1Cc1ccc(F)cc1 (stereo not drawn)	none (no result: ARNT TACC3 PPI, CAL PDZ FP-1, GRK2 inh, CAL PDZ FP-2)
Cc1nc2ncccn2c1-c1csc(Nc2ccc(S(N)(=O)=O)cc2)n1	none
COc1cccc(S(=O)(=O)N[C@H]2CC[C@H](CC(=O)NCc3ccc(Cl)cc3)O[C@H]2CO)c1	none (no result: CAL PDZ FP-1, GRK2 inh, CAL PDZ FP-2, Tn7 DDE FP, DDE Tn6 FP inh)
CCOC(=O)Cn1cc(Cl)c(=O)c(Cl)c1	GRK2 inh 85 | GRK2 inh confirm inactive | Aptamer quench SP inactive
CC(=O)c1ccc(OCCCC(=O)Nc2cccc(S(=O)(=O)N3CCCCCC3)c2)cc1	none
O=C(c1cc(-c2ccncc2)nc2ccc(Br)cc12)N1CCN(c2ccccn2)CC1	GRK2 inh 93 (no result: CAL PDZ FP-1) | GRK2 inh confirm inactive | Aptamer quench SP inactive
C[C@H](CO)N1C[C@H](C)[C@@H](CN(C)C(=O)C2CC2)Oc2cc(C#CC3CCCC3)ccc2S1(=O)=O	none (no result: CAL PDZ FP-1, GRK2 inh, CAL PDZ FP-2, Tn7 DDE FP, DDE Tn6 FP inh)
C[C@@H]1CN([C@H](C)CO)C(=O)c2ccccc2-c2ccccc2CO[C@H]1CN(C)C(=O)Cc1ccccc1	none (no result: CAL PDZ FP-1, GRK2 inh, CAL PDZ FP-2, Tn7 DDE FP, DDE Tn6 FP inh)
CCN1C(=O)/C(=C\c2ccc(-c3cccc(C(=O)OC)c3)o2)SC1=Nc1ccc(C(=O)O)cc1	none (no result: ARNT TACC3 PPI, CAL PDZ FP-1, CAL PDZ FP-2)
Cc1ccc(OCC(=O)c2c(N)n(C)c(=O)n(C)c2=O)c([N+](=O)[O-])n1	GRK2 inh 77 (no result: ARNT TACC3 PPI) | GRK2 inh confirm 60 | Aptamer quench 1 inactive | Aptamer quench SP inactive
CN1CCc2c(sc(NC(=O)CS(=O)(=O)c3ccccc3)c2C(N)=O)C1	none (no result: CAL PDZ FP-2) | GRK2 confirm 2 inactive | FAM quench CP2 inactive
Cc1ccc(NC(=O)CN(C)C(C)C(=O)Nc2ccc(S(=O)(=O)N3CCCC3)cc2)cc1 (stereo not drawn)	none
COc1cccc(CNC(=O)C2C3C=CC4(CN(Cc5ccccc5)C(=O)C24)O3)c1OC (stereo not drawn)	none (no result: ARNT TACC3 PPI, CAL PDZ FP-1, GRK2 inh, CAL PDZ FP-2)
CC(=O)c1ccc(N2CCN(S(=O)(=O)c3c(C(=O)N4CCCCC4)c(C)n(C)c3C)CC2)cc1	none
COc1ccc(CNC(=O)C2COc3ccccc3O2)cc1 (stereo not drawn)	none
COc1cccc(/C=C2\SC(=S)N(CCC(=O)N3CCCCC3CCO)C2=O)c1 (stereo not drawn)	none (no result: CAL PDZ FP-2)
CN1C(=O)c2cc(NC(=O)c3cccc(F)c3)ccc2OC[C@H]2O[C@@H](CC(=O)O)CC[C@H]21	none (no result: CAL PDZ FP-1, GRK2 inh, CAL PDZ FP-2, Tn7 DDE FP, DDE Tn6 FP inh)
